# Assay outcomes as filed in PubChem.
# AI-2 QS modul: Vibrio harveyi AI-2 quorum sensing modulation; Vibrio harveyi JMH597 AI-2 luminescence/OD600 ratio, 9 h; stronger effect = lower value; strain lacks LuxN and CqsS sensors; 0 = neutral-control median; activity change, % at 7.5 µM; 0.4% of 300,000 active; AID 2094; in the data active = activity change below about -75%, passing the limit was not always enough;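 note: luminescence divided by OD600 gain over 9 h not by final OD600 alone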
# CR mimetic SO: lowers age-related superoxide in aged yeast cells. S. cerevisiae aged cells, superoxide DHE fluorescence; stronger effect = lower value. superoxide response (% of plate mean), % at 10 µM. 0.18% of 330,000 active. AID 2690;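 active = superoxide response under a set limit, about three screen SD below normal, cut at about 65% in these data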;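 note: yeast aged for seven days with compound at 30 °C before DHE staining; 100% = average MFI of all compound-treated wells on the plate with controls excluded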
# NRP1-CendR mod: modulators of CendR peptide binding to human neuropilin-1; FAM-RPARPAR peptide binding to NRP-1, fluorescence polarization; inhibition, % at 25 µM; 0.85% of 360,000 active;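 active = inhibition or corrected inhibition above about 18%, plus a signal ratio from 0.5 to 1.5, limit read from the data, passing the limit was not always enough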
# HIF activator: HIF pathway transcriptional activation | U2OS HRE-luciferase reporter, luminescence; normalized: DMSO 0%, desferrioxamine 100% | activation, % at 7.5 µM (by protocol) | 0.32% of 300,000 active;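 active = mean activation of at least 10% of the iron chelator positive control signal, with at least half of replicates also reaching 10%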
# T cruzi inh: T. cruzi replication inhibition; T. cruzi beta-gal in NIH3T3, luminescence, 90 h; inhibition, % (test concentration not listed); 1.4% of 300,000 active; AID 1885;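 active = mean inhibition across valid replicates above about 55%, limit read from the data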;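 note: signal also drops with host cell toxicity which is not excluded here; 0% = plate median of DMSO wells and 100% = zero luminescence signal; higher percent means less beta-gal luminescence so fewer parasites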
#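 Assay system: NIH/3T3 host cells with β-galactosidase reporter T. cruzi; input: 5,000 host fibroblasts per well; compound: single 50 nL compound addition per well in DMSO; timing: ≥90 h infection period, 3 h prior cell attachment; measured by: GalScreen β-gal luminescence, detergent lysis, 60 min; evaluation: percent inhibition of parasite-derived β-gal signal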
# V-ATPase pHluor: alters yeast V-ATPase proton transport. AID 504577. response, % at 10 µM. 0.37% of 350,000 active. S. cerevisiae, pHLuorin cytosolic pH fluorescence; in the data active = response mostly above about 7.3%, no sharp cut-off; inactive = mostly below about 5.4%; note: actives read high
# Active calls of the source: *; ? = inconclusive; / = not tested or not shown. Rows were chosen to be rich in hits. Some 3% of all compounds tested hit in one or more screens of this group.
SMILES,AI-2 QS modul,CR mimetic SO,NRP1-CendR mod,HIF activator,T cruzi inh,V-ATPase pHluor
O=C(N/N=C/c1cccc([N+](=O)[O-])c1)c1cccc(Br)c1,10,127,-2,0,-8,-3
COc1cccc2sc(N3CCN(C(=O)c4ccc([N+](=O)[O-])o4)CC3)nc12,21,96,-8,?,26,-5
O=C(N/N=C/c1cccc(C(F)(F)F)c1)c1ccccc1O,30,99,-11,0,-13,-1
COc1ccccc1NC(=O)CN(C)S(=O)(=O)c1cccc2cccnc12,5,119,0,29*,-15,-3
O=C(CC(C(=O)N1CCc2ccccc21)n1ccnc1)N1CCc2ccccc2C1 (stereo unspecified),6,104,-8,0,72*,-2
CCN(CC)C(=O)c1ccc(/C=C/c2c[nH]c3ccccc23)[n+](C)c1,19,95,52,-1,-2,-4
COc1ccc(C)cc1N(CC(=O)NCCSCc1cccc(Cl)c1)S(C)(=O)=O,-7,101,5,1,6,1
Cc1noc(C)c1CSCC(=O)N(C)CC(=O)Nc1ccc(Cl)c(Cl)c1,12,125,-19,0,-5,-4
c1ccc(Cc2ccc(OCCCNC3CCCC3)cc2)cc1,-13,101,/,-1,67*,/
Cc1nn(CC2CC2)c(=O)n1-c1ccc(C(C)C)cc1,9,106,16,0,6,-2
CN(c1ccccc1)S(=O)(=O)c1ccc(NC(=O)c2ccccc2)cc1,39,99,-1,0,18,-2
CCOc1ccc(C(=O)NC2CCN(C(=S)NCc3ccco3)CC2)cc1,13,109,26*,-1,4,0
COc1cc(CN(CC2CCCO2)C(=O)c2cccs2)cc(OC)c1OC (stereo unspecified),19,101,26*,0,-7,5
O=C(Nc1ccc(S(=O)(=O)NC2=NCCCCC2)cc1)c1ccc([N+](=O)[O-])s1,12,128,12,-1,65*,-1
O=C(Nc1cc(Sc2nc3ccccc3s2)cc([N+](=O)[O-])c1)c1ccccc1,11,109,-6,0,56*,1
O=C(COC(=O)c1ccccc1Nc1ccccc1)NCc1ccccc1,35,91,1,0,-10,4
Cc1nc2ccccc2c(=O)n1/N=C/c1ccc(O)c(O)c1O,59,92,-58,0,9,3
Nc1nonc1C(=O)N/N=C/c1cccc([N+](=O)[O-])c1,27,111,4,-1,-8,2
CCCNC(=O)c1nnsc1S(=O)c1ccc(Cl)cc1 (stereo unspecified),15,/,1,-1,67*,2
CC(C)(C)c1cc(Cl)c(O)c(NC(=S)NC(=O)c2cccnc2)c1,41,115,-26,1,70*,-4
O=C(NCC1CCCO1)c1nn2c(C(F)(F)F)cc(-c3cc(Br)cs3)nc2c1Br (stereo unspecified),5,104,35*,-1,4,2
Cc1ccc(C)c(-c2csc(NC(=O)c3cnccn3)n2)c1,-5,109,-2,-1,93*,5
Cc1ccc(C(=O)NC(=S)Nc2ccc(Oc3ccc(Cl)cc3)cc2)cc1,12,96,-10,0,65*,1
Cc1ccc(Cl)cc1N1CCN(C(=O)C2(S(=O)(=O)c3ccc(Cl)cc3)CC2)CC1,19,101,-10,-1,34,-1
COc1cc2nc(N(CCCN(C)C)C(=O)c3ccc(S(=O)(=O)N4CCc5ccccc5C4)cc3)sc2cc1OC,23,89,-27,1,57*,1
CCOC(=O)CC1C(=O)NCCN1C(=O)COc1ccc(C(C)(C)C)cc1 (stereo unspecified),-14,126,-24,0,3,1
N=C1c2ccccc2CN1c1ccc(S(=O)(=O)N2CCCCC2)cc1,22,118,9,-1,16,4
CCCCCCCN1C2=NCCN2c2ccccc21,12,111,10,0,33,22*
